Source: PubChem
In the library only some 3.2% were active in any assay of this set; here they are far more common.
GASC-1 inh: inhibitors of GASC-1 histone demethylase, primary screen, biochemical, fluorescence, DELFIA europium. Lysine-specific demethylase 4C (Homo sapiens), Q9H3R0. GST-JMJD2C(1-420) H3K9me3 demethylation. inhibition, % at 2.35 µM. 330,000 tested, 0.069% active. AID 2099, 2009;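 active = more than half of a compound's replicate wells show inhibition beyond 50%, single wells judged on their own value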;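 note: signal counts dimethyl H3K9 product captured on neutravidin plate; 0% = median of DMSO wells and 100% = 0.3 times that DMSO median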
DAX1 inh-1: DAX1 (NR0B1) inhibitors on StAR promoter, primary screen, cell-based, luminescence, SF-1 (NR5A1), full-length DAX-1; HEK293T StAR-luciferase reporter, SF-1/DAX-1 repression relief; inhibition, % at 6.8 µM; 370,000 tested, 1.1% active; AID 652010, 2013;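 active = inhibition above the mean over all tested compounds plus 3 SD, cut at about 3.6% in these data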;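 note: 0% = DAX-1 cells with DMSO and 100% = cells lacking DAX-1 with DMSO; higher inhibition means more luminescence from relief of DAX-1 repression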
NR2E3 ag-1: NR2E3 agonists in two-hybrid cells, primary screen, cell-based, luminescence, CHO-S, Gal4-NCOR/VP16-NR2E3; inhibition of corepressor binding, % at 3.98 µM; luciferase; 360,000 tested, 0.35% active; Photoreceptor-specific nuclear receptor (Homo sapiens), Q9Y5X4;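 active = inhibition above the mean of all tested compounds plus 3 SD, cut at about 70% in these data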;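 note: 0% = DMSO with NR2E3 transfected cells and 100% = cells lacking NR2E3 construct; higher means lower luciferase signal from less NR2E3 corepressor binding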
Target sequence (Q9Y5X4 whole entry, looked up, the tested form may be a part): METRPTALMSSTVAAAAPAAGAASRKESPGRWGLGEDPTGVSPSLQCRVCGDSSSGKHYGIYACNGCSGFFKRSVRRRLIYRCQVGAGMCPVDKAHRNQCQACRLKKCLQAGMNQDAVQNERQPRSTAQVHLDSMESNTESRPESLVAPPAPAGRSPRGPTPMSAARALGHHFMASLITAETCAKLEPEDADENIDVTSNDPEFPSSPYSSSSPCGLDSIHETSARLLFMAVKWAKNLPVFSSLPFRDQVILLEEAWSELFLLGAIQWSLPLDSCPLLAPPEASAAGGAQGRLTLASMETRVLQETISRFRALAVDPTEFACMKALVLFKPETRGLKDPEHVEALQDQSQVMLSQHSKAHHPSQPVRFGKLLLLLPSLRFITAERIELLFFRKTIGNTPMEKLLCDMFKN
DAX1 inh-2: DAX1 (NR0B1) inhibitors, primary screen, cell-based, HEK293, Gal4-DAX1, luciferase luminescence | Nuclear receptor subfamily 0 group B member 1 (Homo sapiens), P51843 | 340,000 tested, 0.99% active | inhibition, % at 6.75 µM | AID 504766, 2011 | HEK293 Gal4-DAX1 luciferase reporter;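 active = inhibition above the mean over all tested compounds plus 3 SD, cut at about 4.2% in these data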;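 note: 0% = DAX1-transfected cells with DMSO and 100% = empty-vector control cells with DMSO; inhibition shows as a rise in luminescence from relieved DAX1 repression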
NR2E3 ag-2: inhibitors of NR2E3-RetCOR corepressor binding, primary screen, NR2E3 agonist project, biochemical, TR-FRET, GST-NR2E3, biotin-RetCOR; 1536-well; inhibition of corepressor binding, % at 4.78 µM; 320,000 tested, 0.12% active; AID 2300, 2010;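 active = percent inhibition above the cutoff of mean plus 3 SD of all tested compounds, set per screening campaign, cut at about 20% in these data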;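 note: 0% = DMSO wells and 100% = biotin wells as full block of FRET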
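Material: NR2E3–RetCOR corepressor complex / Incubation: Compound–protein incubation for 5 h at 4 °C / Dosing: compound at 4.8 µM, single dose / Detection: time-resolved FRET / Benchmarks: high control biotin, low control 0.6% DMSO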
SMARCA2 activ: SMARCA2 (BRM) function activators, primary screen, cell-based, luminescence, high throughput | 370,000 tested, 1% active | activation, % at 9.1 µM | MG213 cells, MMTV-luciferase reporter, dexamethasone, overnight; in the data active = activation above about 7.8%;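 note: 0% = vehicle wells and 100% = reference activator wells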
NR2E3 ag conf: NR2E3 agonist confirmation in cells, cell-based, luminescence, CHO-S two-hybrid. CHO-S mammalian two-hybrid NR2E3-NCOR, luciferase luminescence. inhibition, % at 3.98 µM. 2,300 tested, 51% active. shares compounds with NR2E3 ag-1;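 active = average inhibition above a cutoff equal to the mean inhibition of all tested compounds plus one SD, cut at about 70% in these data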;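 note: 0% = DMSO in NR2E3 cells and 100% = DMSO in cells lacking NR2E3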
GAL4-VP16 luc: GAL4-VP16 reporter modulators, confirmation, counter-screen for NR2E3 agonist project, cell-based, luminescence, CHO-S, high throughput | shares compounds with NR2E3 ag-1 | CHO-S GAL4-VP16 luciferase reporter | inhibition, % at 3.98 µM | 2,300 tested, 29% active | AID 624379, 2012;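 active = mean inhibition above a cutoff equal to the average over all tested compounds plus one standard deviation, cut at about 70% in these data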;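 note: luciferase from a UAS reporter driven by GAL4-VP16 transactivation; 0% = DMSO with VP16-transfected cells and 100% = DMSO with cells lacking VP16; higher means less reporter light so more repression of VP16 activity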
* hit, by the source's call; i = inactive; . = not tested or not shown.

SMILES	GASC-1 inh	DAX1 inh-1	NR2E3 ag-1	DAX1 inh-2	NR2E3 ag-2	SMARCA2 activ	NR2E3 ag conf	GAL4-VP16 luc
O=C(CSc1nnc(Cn2nnc3ccccc32)o1)N(Cc1ccc(F)cc1)c1ccccc1	17	-3	79*	-4	-3	-6	88*	74*
CCN(C(=O)c1ccc(C(C)(C)C)cc1)c1nnc(Cn2nnc3ccccc32)s1	-32	-3	89*	-3	1	-3	92*	77*
CC(=NNC(=S)Nc1cccc(Cl)c1)c1ccccn1	.	-4	95*	-5	.	2	-65	-15
C[C@H]1C(c2ccccc2F)O[C@]2(C[C@H](O)c3c(ccc4ccccc34)O2)C[C@@H]1O (stereo not given in full)	.	-2	.	.	.	-3	.	.
COc1ccc(CC(=O)Nc2ccncc2Cl)cc1	1	-8	92*	-1	-2	-3	87*	71*
Cc1cc(NC2CCCCC2)nc(NCc2ccccc2)n1	6	-2	75*	0	2	-8	92*	76*
N#CNC(=Nc1ccccc1)SCc1ccc(C(=O)O)cc1	0	0	6	1	2	-3	.	.
CCc1ccc(S(=O)(=O)Nc2cc3c(cc2C)n(C)c(=O)n3C)cc1	-49	-10	98*	-2	1	-4	83*	69
O=C(OCCOc1ccc(Cl)cc1)c1cc(S(=O)(=O)N2CCCCC2)ccc1N1CCOCC1	.	-2	51	-1	.	0	73*	51
COc1ccc(/C=C2/SC(=S)N(CCCC(=O)Nc3cccc(O)c3)C2=O)cc1	-6	0	61	-1	2	-5	1	60
O=[N+]([O-])c1cc(F)c2cccnc2c1O	0	-1	29	1	3	-2	.	.
COc1ccc(N2CCN(S(=O)(=O)c3ccc4c(c3)NC(=O)C(C)S4)CC2)cc1 (stereo not given)	-1	-1	64	-2	1	-5	38	29
CN(c1ccc(F)cc1)S(=O)(=O)c1ccc(Cl)c(C(=O)Nc2ccncc2)c1	0	-3	87*	-2	5	-4	54	60
O=C(O)CSc1nnc(-c2cccs2)n1-c1ccc(Cl)cc1	4	0	1	0	0	-1	.	.
COc1ccc(CCN(C)C(=O)Cc2ccc(-c3ccccc3)cc2)cc1OC	10	-1	85*	-3	2	-4	85*	60
O=C(NCc1ccc(F)cc1F)c1cc(COc2c(F)cccc2F)on1	10	0	-1	0	-1	-3	.	.
OC(CCN1CCCCC1)(c1ccccc1)C1CC2C=CC1C2 (stereo not given)	.	1	.	.	.	-3	.	.
CCCCN(C(C)=O)c1ccc2c(c1)C1CC2CCN1C(=O)OCc1ccccc1 (stereo not given)	.	-5	68	-5	.	-4	91*	69
COc1ccc(-c2nnc(SCC(=O)Nc3ccc4cn[nH]c4c3)n2Cc2ccco2)cc1	.	-2	.	.	.	0	.	.
CN(CC(=O)Nc1ccccc1Cl)C(=O)c1cccc(S(=O)(=O)N2CCN(c3ccc(F)cc3)CC2)c1	-9	-3	94*	-2	-2	-4	73*	50
CCc1ccc([C@H]2C(C(=O)O)=C[C@@H](CC3CCCC3)N2S(=O)(=O)c2ccc(C)cc2)cc1	.	1	57	-1	.	-2	7	3
